Data from ChEMBL document CHEMBL1123827, “Alpha 2-adrenergic agonists/antagonists: the synthesis and structure-activity relationships of a series of indolin-2-yl and tetrahydroquinolin-2-yl imidazolines” (J Med Chem, 1987).

Experiments:
[1] = molecular target: T1, Adrenergic receptor alpha-2 (Rattus norvegicus, UniProt P22086+P19328+P22909); test: Binding affinity against alpha-2 adrenergic receptor was determined by the displacement of [3H]clonidine from rat brain cortical membranes; type: cell membranes, Membrane
T1 sequence (P22086 whole entry): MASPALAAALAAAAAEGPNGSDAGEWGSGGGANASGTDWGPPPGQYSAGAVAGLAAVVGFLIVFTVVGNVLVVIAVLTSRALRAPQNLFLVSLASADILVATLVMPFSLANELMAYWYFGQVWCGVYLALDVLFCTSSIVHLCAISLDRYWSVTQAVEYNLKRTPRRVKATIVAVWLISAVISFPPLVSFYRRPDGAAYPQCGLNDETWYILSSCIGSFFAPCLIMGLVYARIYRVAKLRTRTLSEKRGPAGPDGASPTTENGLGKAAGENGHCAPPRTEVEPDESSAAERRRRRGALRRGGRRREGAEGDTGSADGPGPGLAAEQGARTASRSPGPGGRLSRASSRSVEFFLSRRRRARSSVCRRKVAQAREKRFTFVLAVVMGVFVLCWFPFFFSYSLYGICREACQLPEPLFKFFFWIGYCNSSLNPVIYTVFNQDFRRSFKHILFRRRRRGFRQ
T1 sequence (P19328 whole entry): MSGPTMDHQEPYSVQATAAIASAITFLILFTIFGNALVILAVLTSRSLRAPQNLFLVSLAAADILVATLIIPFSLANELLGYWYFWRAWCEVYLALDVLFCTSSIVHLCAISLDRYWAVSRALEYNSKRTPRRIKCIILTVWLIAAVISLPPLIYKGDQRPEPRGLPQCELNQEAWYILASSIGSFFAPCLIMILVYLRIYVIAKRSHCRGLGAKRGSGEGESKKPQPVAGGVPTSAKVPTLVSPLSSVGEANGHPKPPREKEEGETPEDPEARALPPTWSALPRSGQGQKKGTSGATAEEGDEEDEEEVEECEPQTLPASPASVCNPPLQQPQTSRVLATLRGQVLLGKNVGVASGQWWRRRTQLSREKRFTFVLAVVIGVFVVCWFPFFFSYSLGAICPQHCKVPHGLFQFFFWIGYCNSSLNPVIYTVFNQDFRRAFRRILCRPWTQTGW
T1 sequence (P22909 whole entry): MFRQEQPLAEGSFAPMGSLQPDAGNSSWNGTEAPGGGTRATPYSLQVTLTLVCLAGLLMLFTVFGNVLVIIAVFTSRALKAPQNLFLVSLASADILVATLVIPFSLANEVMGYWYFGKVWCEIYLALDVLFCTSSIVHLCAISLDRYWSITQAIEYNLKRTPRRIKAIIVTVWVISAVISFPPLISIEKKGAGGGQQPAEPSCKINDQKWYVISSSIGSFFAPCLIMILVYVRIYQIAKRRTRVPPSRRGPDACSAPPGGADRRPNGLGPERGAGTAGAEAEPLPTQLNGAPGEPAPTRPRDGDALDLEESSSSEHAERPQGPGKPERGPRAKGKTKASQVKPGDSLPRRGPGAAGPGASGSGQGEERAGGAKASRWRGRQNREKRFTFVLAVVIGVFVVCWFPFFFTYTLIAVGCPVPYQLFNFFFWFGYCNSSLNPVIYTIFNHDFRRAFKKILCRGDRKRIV

[2] = molecular target: T1, Adrenergic receptor alpha-2; test: The compound was evaluated for the alpha-2 adrenergic receptor activity in rat vas deferens.
How it was run: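 Isolated vasa deferentia from Sprague-Dawley rats (180–250 g) mounted between platinum ring electrodes at 1 g resting tension in oxygenated Krebs at 37 °C. Single-pulse electrical stimulation (1 ms, 0.15 Hz, lowest voltage giving maximal contraction); inhibition of twitch contractions gives IC50 for agonists. Mean of at least three experiments, separate animals.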

`CSC[C@@]1(C2=NCCN2)Cc2ccccc2N1C` showed a Ki [1] of 13.2 nM and an IC50 [2] of 179 nM.
